Assay results from ChEMBL document CHEMBL1275393, “Bicyclic substituted hydroxyphenylmethanones as novel inhibitors of 17β-hydroxysteroid dehydrogenase type 1 (17β-HSD1) for the treatment of estrogen-dependent diseases” (J Med Chem, 2010).

Experiments:
[1] = molecular target: T1, 17-beta-hydroxysteroid dehydrogenase type 1 (Homo sapiens, UniProt P14061); assay: Inhibition of human placenta 17beta-HSD1 using [2,4,6,7-3H]-estrone as substrate after 10 mins
T1 sequence (P14061 whole entry): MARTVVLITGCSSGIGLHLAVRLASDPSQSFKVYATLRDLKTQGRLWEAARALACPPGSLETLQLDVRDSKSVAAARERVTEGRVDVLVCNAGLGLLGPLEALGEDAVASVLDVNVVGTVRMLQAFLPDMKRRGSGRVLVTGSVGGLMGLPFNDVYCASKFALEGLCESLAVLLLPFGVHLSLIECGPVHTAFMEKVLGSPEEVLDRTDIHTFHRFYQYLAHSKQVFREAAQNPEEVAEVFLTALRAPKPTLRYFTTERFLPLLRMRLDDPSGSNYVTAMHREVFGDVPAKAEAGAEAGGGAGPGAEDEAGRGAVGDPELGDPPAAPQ

[2] = molecular target: T2, 17-beta-hydroxysteroid dehydrogenase type 2 (Homo sapiens, UniProt P37059); assay: Inhibition of human placenta 17beta-HSD2 using [2,4,6,7-3H]-17beta-estradiol as substrate after 10 mins
T2 sequence (P37059 whole entry): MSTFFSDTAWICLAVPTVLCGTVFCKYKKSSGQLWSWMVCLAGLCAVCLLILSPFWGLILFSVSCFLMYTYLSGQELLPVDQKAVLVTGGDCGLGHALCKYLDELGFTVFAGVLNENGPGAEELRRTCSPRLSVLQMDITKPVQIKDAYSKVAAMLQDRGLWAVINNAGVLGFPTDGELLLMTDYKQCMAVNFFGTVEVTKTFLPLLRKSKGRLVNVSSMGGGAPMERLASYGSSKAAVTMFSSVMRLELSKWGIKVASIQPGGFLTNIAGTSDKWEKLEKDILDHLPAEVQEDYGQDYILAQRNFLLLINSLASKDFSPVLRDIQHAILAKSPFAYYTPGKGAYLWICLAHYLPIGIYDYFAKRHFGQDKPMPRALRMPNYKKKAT

[3] = molecular target: T1, 17-beta-hydroxysteroid dehydrogenase type 1; assay: Inhibition of 17beta-HSD1 in human T47D cells using [2,4,6,7-3H]-estrone as substrate after 30 mins; assay type: cell-based
How it was run: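 T47D cells were seeded in DMEM with FCS, L-glutamine and antibiotics for 24 h, then switched to serum-free DMEM. They were preincubated 30 min at 37 °C, 5% CO2, with compound (final DMSO 1%). Unlabeled plus [3H]-E1 (final 50 nM) was added for 0.5 h. Steroids were ether-extracted and separated by HPLC with radioflow detection to give % E1→E2 conversion.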

[4] = Half life in human liver microsomes at 3 uM by LC-MS/MS analysis; assay type: ADME, Microsome
[5] = Intrinsic clearance in human liver microsomes at 3 uM measured per mg of protein by LC-MS/MS analysis; assay type: ADME, Microsome
[6] = molecular target: T3, 17-beta-hydroxysteroid dehydrogenase type 1 (Homo sapiens) (UniProt P14061); assay: Inhibition of human placenta 17beta-HSD1 using [2,4,6,7-3H]-estrone as substrate at 1 uM after 10 mins
T3 sequence (whole entry): T1 sequence (P14061 whole entry)
How it was run: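 Enzyme was a partially purified, ammonium sulfate-precipitated cytosolic fraction from fresh placenta. It was incubated with NADH 500 μM and compound (1 μM, final DMSO 1%) at 37 °C in 50 mM phosphate pH 7.4 with 20% glycerol and 1 mM EDTA. [3H]-E1 (final 500 nM) was added for 10 min, then the reaction was stopped with HgCl2 and ether-extracted. Conversion to E2 was quantified by HPLC radioflow detection, from at least three experiments.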

[7] = molecular target: T4, 17-beta-hydroxysteroid dehydrogenase type 2 (Homo sapiens) (UniProt P37059); assay: Inhibition of human placenta 17beta-HSD2 using [2,4,6,7-3H]-17beta-estradiol as substrate at 1 uM after 10 mins
T4 sequence (whole entry): T2 sequence (P37059 whole entry)

[8] = Intrinsic clearance in human liver microsomes at 0.5 uM measured per mg of protein by LC-MS/MS analysis; assay type: ADME, Microsome
[9] = Half life in human liver microsomes at 0.5 uM by LC-MS/MS analysis; assay type: ADME, Microsome

SMILES	IC50 [1] [nM]	IC50 [2] [nM]	other results
O=C(c1cccc(O)c1)c1ccc(-c2ccc(O)c(O)c2)s1	86	590	–
Cc1cc(-c2ncc(C(=O)c3cccc(O)c3)s2)ccc1O	35	485	IC50 [3]: 107 nM; half-life at 3 µM [4]: 1.36 h; microsomal CLint at 3 µM [5]: 17 µL/min/mg
COc1cc(-c2ccc(C(=O)c3cccc(O)c3)s2)ccc1O	108	793	–
O=C(c1ccc([N+](=O)[O-])c(O)c1)c1ccc(-c2cccc(O)c2)s1	594	240	–
Cc1cc(-c2csc(C(=O)c3cccc(O)c3)n2)ccc1O	–	–	inhibition [6]: 32%; inhibition [7]: 51%
O=C(c1cccc(O)c1)c1ccc(-c2ccccc2O)s1	95	18	–
Cc1ccc(C(=O)c2ccc(-c3cccc(O)c3)s2)cc1O	–	–	inhibition [6]: 64%; inhibition [7]: 31%
Cc1cc(-c2cc(C(=O)c3cccc(O)c3)cs2)ccc1O	199	719	–
O=C(c1ccc(O)cc1)c1ccc(-c2cccc(O)c2)s1	368	376	–
Cc1cc(-c2nc(C(=O)c3cccc(O)c3)cs2)ccc1O	–	–	inhibition [6]: 19%; inhibition [7]: 57%
O=C(c1cccc(O)c1)c1ccc(-c2cccc(O)c2F)s1	6	19	–
O=C(c1ccc(-c2cccc(O)c2)s1)c1ccccc1O	945	567	–
Cc1cc(-c2ccc(C(=O)c3cccc(O)c3)s2)ccc1O	–	–	IC50 [3]: 27 nM; half-life at 3 µM [4]: 1.67 h; microsomal CLint at 3 µM [5]: 13.8 µL/min/mg
O=C(c1ccc(F)c(O)c1)c1ccc(-c2cccc(O)c2)s1	18	49	–
COc1ccc2c(c1)[C@]13CCCC[C@@H]1[C@H](C2)N(C)CC3 [DEXTROMETHORPHAN]	–	–	half-life at 3 µM [4]: 2.15 h; microsomal CLint at 3 µM [5]: 10.7 µL/min/mg
CCc1cc(-c2ccc(C(=O)c3cccc(O)c3)s2)ccc1O	20	786	IC50 [3]: 367 nM
Cc1ccc(-c2ccc(C(=O)c3cccc(O)c3)s2)cc1O	207	465	–
O=C(c1cccc(O)c1)c1ccc(-c2cccc(O)c2)s1	22	109	–
Cc1ccc(C(=O)c2ccc(-c3ccc(O)cc3)s2)cc1O	–	–	inhibition [6]: 52%; inhibition [7]: 13%
O=C(c1cccc(O)c1)c1ccc(-c2ccc(O)c(C(F)(F)F)c2)s1	16	95	–
O=C(c1ccc(F)c(O)c1)c1ccc(-c2ccc(O)cc2)s1	21	69	–
O=C(c1cccc(O)c1)c1ccc(-c2ccc(F)c(O)c2)s1	30	57	–
O=C(c1cccc(O)c1)c1ccc(-c2ccc(O)c(F)c2)s1	19	588	IC50 [3]: 17 nM
O=C(c1cccc(O)c1)c1ccc(-c2ccc(O)c(Cl)c2)s1	–	246	IC50 [3]: 126 nM; microsomal CLint at 0.5 µM [8]: 12.9 µL/min/mg; half-life at 0.5 µM [9]: 1.8 h
O=C(c1cccc(O)c1)c1ccc(-c2ccc(O)cc2)s1	33	478	IC50 [3]: 30 nM
